How the values were obtained:
stable duplexes = conditions: read-out: Conc50, concentration required to reach the formation of 50% of stable duplexes as a measure of NAC activity; NO = no observed activity; cited from earlier work
29/mm29c DNA duplex = experiment: DNA-melting assay on mismatched duplex; type: biochemical; conditions: 1 μM peptide, 32P-29mer/mm29c duplex
Summary of the method: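 A 32P-29mer and its complementary strand carrying four internal mismatches (mm29c) were annealed in water: 5 min at 95 °C, NaCl added to 50 mM, then slowly cooled to 22 °C. It was incubated 5 min at 25–55 °C, sampled every 5 °C into ice-cold tRNA/SDS/Ficoll stop mix, run on native 15 % PAGE and phosphorimaged.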

130nt-RNA = experiment: EMSA, binding to 32P-labelled 130nt-RNA; set-up: species or system Trypanosoma cruzi; conditions: peptide 9 to 30 μM
Summary of the method: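 The probe was a T7 transcript radiolabelled with [α-32P]UTP, gel-purified and desalted on Sephadex G-50. Probe (0.72 nM) was incubated with increasing peptide for 30 min at 37 °C. Peptide stocks were 500 μM in PBS with 30 μM ZnCl2. Gels were dried and phosphorimaged. Kd is the peptide concentration giving 50 % RNA bound, from a Hill-equation fit.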

135nt-ssDNA = experiment: EMSA, binding to 32P-labelled 135nt-ssDNA; set-up: species or system Trypanosoma cruzi
135bp-dsDNA = experiment: EMSA, binding to 32P-labelled 135bp-dsDNA; set-up: species or system Trypanosoma cruzi; conditions: peptide 0.9-30 μM

For “LT……CPHCDSTLTGFSGLVSHCRSFHP [compound 5032]”, the EC50 (stable duplexes) is listed as greater than 30 µM, the “effect on the Tm of the mismatched DNA duplex (in words)” value (29/mm29c DNA duplex) is listed as “does not have any influence on the Tm” and the “RNA-binding affinity (in words)” value (130nt-RNA) is listed as “complete loss of affinity”. For the same substance, the “ssDNA-binding affinity (in words)” value (135nt-ssDNA) was “very low affinity” and the “dsDNA-binding affinity (in words)” value (135bp-dsDNA) was “no affinity”.

In the case of “TVPPSAREEDVSPV…TLTRRRKEKC [compound 5030]”, the EC50 (stable duplexes) is given as greater than 30 µM, the “effect on the Tm of the mismatched DNA duplex (in words)” value (29/mm29c DNA duplex) is given as “does not have any influence on the Tm” and the “RNA-binding affinity (in words)” value (130nt-RNA) is given as “eliminated”. The “dsDNA-binding affinity (in words)” value (135bp-dsDNA) was “complete loss of binding affinity”.

From article PMC2805920 (Biochemical Journal, 2009)
